Source: ChEMBL document CHEMBL3596154, “Discovery of biaryl carboxylamides as potent RORγ inverse agonists” (Bioorg Med Chem Lett, 2015)

Experiments:
[1] = molecular target: T1, Nuclear receptor ROR-gamma (Homo sapiens, UniProt P51449); experiment: Inverse agonist activity at human recombinant GST-tagged RORgammat ligand binding domain assessed as effect on receptor-biotin tagged TRAP220 co-activator peptide interaction using 10 nM GST-RORgamma LBD by FRET-based assay
T1 sequence (P51449 whole entry): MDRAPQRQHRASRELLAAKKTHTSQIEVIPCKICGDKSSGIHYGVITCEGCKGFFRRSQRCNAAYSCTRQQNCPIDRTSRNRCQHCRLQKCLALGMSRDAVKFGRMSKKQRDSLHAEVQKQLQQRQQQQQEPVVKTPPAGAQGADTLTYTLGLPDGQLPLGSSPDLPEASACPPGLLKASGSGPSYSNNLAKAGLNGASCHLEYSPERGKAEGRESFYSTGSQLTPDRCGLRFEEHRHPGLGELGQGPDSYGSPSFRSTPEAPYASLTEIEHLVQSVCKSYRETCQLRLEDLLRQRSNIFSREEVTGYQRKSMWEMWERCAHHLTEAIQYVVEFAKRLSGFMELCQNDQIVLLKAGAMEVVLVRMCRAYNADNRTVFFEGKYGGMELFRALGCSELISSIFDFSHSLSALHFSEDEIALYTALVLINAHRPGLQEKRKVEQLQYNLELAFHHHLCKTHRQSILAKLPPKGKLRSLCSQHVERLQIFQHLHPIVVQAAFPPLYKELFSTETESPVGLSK
Summary of the method: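 Recombinant human GST-RORγ LBD (10 nM) with 40 nM biotin-TRAP220 co-activator peptide, 50 nM SAAPC, 1.5 nM Eu-anti-GST IgG. Buffer: 20 mM Tris-HCl pH 7.0, 60 mM NaCl, 5 mM MgCl2, 1 mM DTT, 0.1% BSA, 1.0% DMSO. FRET read on plate reader. IC50 is the mean of at least two runs.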

[2] = molecular target: T1, Nuclear receptor ROR-gamma; experiment: Inverse agonist activity at Gal4 DNA binding domain-tagged human RORgammat expressed in HEK293T cells assessed as effect on receptor-mediated transcriptional activity by luciferase reporter gene assay; type: functional, cell-based, HEK-293T
Summary of the method: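 293T cells transfected with a Gal4:RORγ luciferase reporter. Cells seeded day 1 and transfected day 2; compound added in assay medium after transfection. Day 3: cells lysed and luminescence read by dual-flash. Dose-response EC50 is the mean of at least two runs.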

[3] = Clearance in mouse hepatocytes relative to hepatic blood flow; type: ADME, cell-based, Liver, Hepatocyte; conditions: read-out: CLH
[4] = Clearance in human hepatocytes relative to hepatic blood flow; type: ADME, cell-based, Liver, Hepatocyte; conditions: read-out: CLH
[5] = Clearance in rat hepatocytes relative to hepatic blood flow; type: ADME, cell-based, Liver, Hepatocyte; conditions: read-out: CLH
[6] = molecular target: T1, Nuclear receptor ROR-gamma; experiment: Inverse agonist activity at human recombinant GST-tagged RORgammat ligand binding domain assessed as effect on receptor-biotin tagged TRAP220 co-activator peptide interaction using 10 nM GST-RORgamma LBD by FRET-based assay
[7] = Cmax in rat at 10 mg/kg, po; type: ADME, organism-based; parameters: dose 10 mg/kg, route oral; conditions: in vivo
[8] = AUC (infinity) in rat at 2 mg/kg, iv; type: ADME, organism-based; parameters: dose 2 mg/kg, time infinity, route intravenous; conditions: in vivo
Summary of the method: (§1)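 Rat PK; iv dosing at 2.0 mg/Kg in SPEW vehicle, oral dosing at 10 mg/Kg in 0.1% CMC-0.2%Tween; AUCinf reported in ng*hr/mL.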

[9] = Cmax in rat at 2 mg/kg, iv; type: ADME, organism-based; parameters: dose 2 mg/kg, route intravenous; conditions: in vivo
Summary of the method: (§2)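 Rats dosed at 2.0 mg/kg intravenously in SPEW vehicle. Plasma exposure profiled for T1/2 and Cmax.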

Rattus norvegicus = experiment: Clearance in rat at 2 mg/kg, iv relative to hepatic blood flow; type: ADME, organism-based, Liver; conditions: in vivo
Summary of the method: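 Rats given 2.0 mg/kg iv in SPEW vehicle. Clearance is expressed as % of hepatic blood flow (%Qh).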

[10] = Oral bioavailability in rat at 10 mg/kg; type: ADME, organism-based; conditions: in vivo
[11] = Apparent permeability from basolateral to apical side in human Caco2 cells; type: ADME, cell-based; conditions: Caco-2
[12] = AUC (infinity) in rat at 10 mg/kg, po; type: ADME, organism-based; parameters: dose 10 mg/kg, route oral, time infinity; conditions: in vivo; summary of the method: as §1
[13] = Inhibition of CYP450 (unknown origin); type: ADME; conditions: human
[14] = Apparent permeability from apical to basolateral side in human Caco2 cells; type: ADME, cell-based; conditions: Caco-2
[15] = Half life in rat at 2 mg/kg, iv; type: ADME, organism-based; conditions: in vivo; summary of the method: as §2

Row | Structure (SMILES) | IC50 [1] | EC50 [2] | further results
1 | NC(=O)c1ccc(Cl)c(-c2ccc3c(c2)CCCN3C(=O)c2c(F)cccc2Cl)c1 | 220 nM | 200 nM | 
2 | NC(=O)c1cccc(-c2ccc3c(c2)CCCN3C(=O)c2c(F)cccc2Cl)c1 | 6200 nM |  | 
3 | Cc1ccc(C(N)=O)cc1-c1ccc2c(c1)CCCN2C(=O)c1c(F)cccc1Cl | 300 nM | 450 nM | 
4 | COc1ccc(C(N)=O)cc1-c1ccc2c(c1)CCCN2C(=O)c1c(F)cccc1Cl | 1000 nM |  | 
5 | NC(=O)c1ccc(F)c(-c2ccc3c(c2)CCCN3C(=O)c2c(F)cccc2Cl)c1 | 10900 nM |  | 
6 | NC(=O)c1cc(F)cc(-c2ccc3c(c2)CCCN3C(=O)c2c(F)cccc2Cl)c1 | 13000 nM |  | 
7 | NC(=O)c1cc(-c2ccc3c(c2)CCCN3C(=O)c2c(F)cccc2Cl)ccc1F | 9300 nM |  | 
8 | NC(=O)c1cc(-c2ccc3c(c2)CCCN3C(=O)c2c(F)cccc2Cl)c(F)cc1F | 7100 nM |  | 
9 | NC(=O)c1cc(-c2ccc3c(c2)CCCN3C(=O)c2c(F)cccc2Cl)c(Cl)cc1F | 550 nM | 140 nM | 
10 | CNC(=O)c1ccc(Cl)c(-c2ccc3c(c2)CCCN3C(=O)c2c(F)cccc2Cl)c1 | 100 nM | 200 nM | 
11 | CN(C)C(=O)c1ccc(Cl)c(-c2ccc3c(c2)CCCN3C(=O)c2c(F)cccc2Cl)c1 | 2100 nM |  | 
12 | CCNC(=O)c1ccc(Cl)c(-c2ccc3c(c2)CCCN3C(=O)c2c(F)cccc2Cl)c1 | 330 nM | 160 nM | 
13 | O=C(NC1CCCC1)c1ccc(Cl)c(-c2ccc3c(c2)CCCN3C(=O)c2c(F)cccc2Cl)c1 | 370 nM | 330 nM | 
14 | O=C(NCCO)c1ccc(Cl)c(-c2ccc3c(c2)CCCN3C(=O)c2c(F)cccc2Cl)c1 | 190 nM | 210 nM | 
15 | O=C(NCC(O)CO)c1ccc(Cl)c(-c2ccc3c(c2)CCCN3C(=O)c2c(F)cccc2Cl)c1 (configuration not stated) | 750 nM |  | 
16 | COCCNC(=O)c1ccc(Cl)c(-c2ccc3c(c2)CCCN3C(=O)c2c(F)cccc2Cl)c1 | 1340 nM |  | 
17 | O=C(NCCN1CCOCC1)c1ccc(Cl)c(-c2ccc3c(c2)CCCN3C(=O)c2c(F)cccc2Cl)c1 | 2120 nM |  | 
18 | NC(=O)c1ccc(Cl)c(-c2ccc3c(c2)CCN3C(=O)c2c(F)cccc2Cl)c1 | 4800 nM |  | 
19 | NC(=O)c1ccc(Cl)c(-c2ccc3c(c2)CCCCN3C(=O)c2c(F)cccc2Cl)c1 | 360 nM | 530 nM | 
20 | CC1CCc2cc(-c3cc(C(N)=O)ccc3Cl)ccc2N1C(=O)c1c(F)cccc1Cl (configuration not stated) | 10000 nM |  | 
21 | CC1(C)Cc2cc(-c3cc(C(N)=O)ccc3Cl)ccc2N(C(=O)c2c(F)cccc2Cl)C1 | 640 nM | 450 nM | 
22 | CC1(C)CCN(C(=O)c2c(F)cccc2Cl)c2ccc(-c3cc(C(N)=O)ccc3Cl)cc21 | 200 nM | 300 nM | 
23 | NC(=O)c1ccc(Cl)c(-c2ccc3c(c2)C(F)(F)CCN3C(=O)c2c(F)cccc2Cl)c1 | 3600 nM |  | hepatic extraction ratio [3]: 0.83; hepatic extraction ratio [4]: 0.74; hepatic extraction ratio [5]: 0.86
24 | NC(=O)c1ccc(Cl)c(-c2ccc3c(c2)OCCN3C(=O)c2c(F)cccc2Cl)c1 | 1900 nM |  | hepatic extraction ratio [3]: 0.82; hepatic extraction ratio [4]: 0.76; hepatic extraction ratio [5]: 0.85
25 | CN1CCN(C(=O)c2c(F)cccc2Cl)c2ccc(-c3cc(C(N)=O)ccc3Cl)cc21 | 250 nM | 210 nM | 

Row | Structure (SMILES) | IC50 [1] | EC50 [2] | further results
26 | CN(C(=O)c1c(F)cccc1Cl)c1ccc(-c2cc(C(N)=O)ccc2Cl)cc1 |  |  | IC50 [6]: 8700 nM
27 | CCN(C(=O)c1c(F)cccc1Cl)c1ccc(-c2cc(C(N)=O)ccc2Cl)cc1 |  |  | IC50 [6]: 1290 nM
28 | CN(C(=O)c1c(F)cccc1Cl)c1ccc(-c2cc(C(N)=O)ccc2Cl)cc1F |  |  | IC50 [6]: 1930 nM
29 | CN(C(=O)c1c(F)cccc1Cl)c1ccc(-c2cc(C(N)=O)ccc2Cl)cc1Cl |  |  | IC50 [6]: 2090 nM
30 | CN(C(=O)c1c(F)cccc1Cl)c1ccc(-c2cc(C(N)=O)ccc2Cl)cc1Br |  | 772 nM | IC50 [6]: 820 nM
31 | Cc1cc(-c2cc(C(N)=O)ccc2Cl)ccc1N(C)C(=O)c1c(F)cccc1Cl |  |  | IC50 [6]: 4220 nM
32 | CCc1cc(-c2cc(C(N)=O)ccc2Cl)ccc1N(C)C(=O)c1c(F)cccc1Cl |  | 350 nM | IC50 [6]: 730 nM
33 | CN(C(=O)c1c(F)cccc1Cl)c1ccc(-c2cc(C(N)=O)ccc2Cl)cc1C(F)(F)F |  | 484 nM | IC50 [6]: 230 nM
34 | COc1cc(-c2cc(C(N)=O)ccc2Cl)ccc1N(C)C(=O)c1c(F)cccc1Cl |  | 984 nM | IC50 [6]: 370 nM
35 | CCN(C(=O)c1c(F)cccc1Cl)c1ccc(-c2cc(C(N)=O)ccc2Cl)cc1OC |  |  | IC50 [6]: 1500 nM
36 | CCN(C(=O)c1c(F)cccc1Cl)c1ccc(-c2cc(C(N)=O)ccc2Cl)cc1C(F)(F)F | 1600 nM |  | 
37 | CCOc1cc(-c2cc(C(N)=O)ccc2Cl)ccc1N(C)C(=O)c1c(F)cccc1Cl | 50 nM | 181 nM | 
38 | CC(C)Oc1cc(-c2cc(C(N)=O)ccc2Cl)ccc1N(C)C(=O)c1c(F)cccc1Cl | 54 nM | 182 nM | 
39 | CCCOc1cc(-c2cc(C(N)=O)ccc2Cl)ccc1N(C)C(=O)c1c(F)cccc1Cl | 11 nM | 58 nM | 
40 | CCCCOc1cc(-c2cc(C(N)=O)ccc2Cl)ccc1N(C)C(=O)c1c(F)cccc1Cl | 22 nM | 101 nM | 
41 | CN(C(=O)c1c(F)cccc1Cl)c1ccc(-c2cc(C(N)=O)ccc2Cl)cc1OCC(F)(F)F | 11 nM | 93 nM | Cmax [7]: 1010 ng/mL; hepatic extraction ratio [4]: 0.88; AUC(0-inf) [8]: 1130 ng·h/mL; Cmax [9]: 2350 ng/mL; CLH (Rattus norvegicus): 54%; bioavailability [10]: 28%; Papp B→A [11]: 35.3 ×10⁻⁶ cm/s; AUC(0-inf) [12]: 1550 ng·h/mL; inhibition (INH) [13]: Not Active; Papp A→B [14]: 32.2 ×10⁻⁶ cm/s; hepatic extraction ratio [5]: 0.83; half-life [15]: 1.3 h
42 | CN(C(=O)c1c(F)cccc1Cl)c1ncc(-c2cc(C(N)=O)ccc2Cl)cc1OCC(F)(F)F | 20 nM | 246 nM | Papp B→A [11]: 54.5 ×10⁻⁶ cm/s; inhibition (INH) [13]: Not Active; Papp A→B [14]: 35.9 ×10⁻⁶ cm/s
43 | [2H]C([2H])([2H])N(C(=O)c1c(F)cccc1Cl)c1ncc(-c2cc(C(N)=O)ccc2Cl)cc1OCC(F)(F)F | 89 nM | 245 nM | 
44 | CN(C(=O)c1c(F)cccc1Cl)c1ncc(-c2cc(C(N)=O)ccc2Cl)cc1OCC1CCC1 | 10 nM | 58 nM | 
45 | [2H]C([2H])([2H])N(C(=O)c1c(F)cccc1Cl)c1ncc(-c2cc(C(N)=O)ccc2Cl)cc1OCC1CCC1 | 10 nM | 60 nM | 
46 | CCNc1cc(-c2cc(C(N)=O)ccc2Cl)ccc1N(C)C(=O)c1c(F)cccc1Cl | 500 nM | 717 nM | 
47 | CCN(CC)c1cc(-c2cc(C(N)=O)ccc2Cl)ccc1N(C)C(=O)c1c(F)cccc1Cl | 3 nM | 12 nM | 
48 | CN(C(=O)c1c(F)cccc1Cl)c1ccc(-c2cc(C(N)=O)ccc2Cl)cc1N1CCCCC1 | 3 nM | 8 nM | 
49 | Cn1ccc2c(S(=O)(=O)N(CC(F)(F)F)c3ccc(-c4cc(C(N)=O)ccc4Cl)cc3)cccc21 | 710 nM |  | 
